In ChEMBL document CHEMBL1275442, “Pharmacokinetics and tissue distribution of anidulafungin in rats” (Antimicrob Agents Chemother, 2008):

Legend:
Format in all cases: ADME, organism-based
Design in all cases: dose 5 mg/kg, route intravenous
Settings in all cases: in vivo
Lung = assay: Tmax in F344 rat lung assessed as total compound-derived radioactivity at 5 mg/kg, iv administered as single bolus dose […]
Procedure, shortened: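 Male F344 rats, 10 to 11 weeks old and 223.6 to 243.8 g, got one iv dose of [14C]anidulafungin at 5 mg/kg over about 5 min. Blood, CSF, kidney, liver, lung, quadriceps, spleen and skin were sampled predose and at 0.083 to 72 h, 3 rats per time. Total radioactivity (parent plus metabolites) was measured by liquid scintillation counting. Parameters were noncompartmental, from a composite mean profile.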

Blood [1] = assay: Drug level in Long Evans rat blood assessed as radioactivity per gram of tissue at 5 mg/kg, iv administered as single bolus dose measured 0.5 hrs postdose by autoradiography
Procedure, shortened: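 Male pigmented Long Evans rats, 7.5 weeks, 202–217 g, given one IV dose of [¹⁴C]anidulafungin, 5 mg/kg. Euthanised under isoflurane with cardiac exsanguination, one rat per time. Sagittal whole-body sections quantified by phosphorimaging, corrected for section thickness. Concentrations in μg eq/g interpolated from least-squares standard curves.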

Blood [2] = assay: Drug level in Long Evans rat blood assessed as radioactivity per gram of tissue at 5 mg/kg, iv administered as single bolus dose measured 12 hrs postdose by autoradiography
Procedure, shortened: (§1)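 Male pigmented Long Evans (HsdBlu:LE) rats, 7.5 weeks old, 202 to 217 g, single iv [¹⁴C]anidulafungin; one rat per sampling time. Euthanized by isoflurane and cardiac-puncture exsanguination. Sagittal whole-body sections quantified by phosphorimaging autoradiography, single samples corrected for section thickness across multiple sections per tissue. Concentrations (μg eq/g drug-derived radioactivity) interpolated from least-squares standard curves per scan.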

Kidney = assay: Drug level in Long Evans rat kidney assessed as high disposition of radioactivity per gram of tissue at 5 mg/kg, iv administered as single bolus dose measured 6 hrs postdose by autoradiography; procedure, shortened: as §1

CCCCCOc1ccc(-c2ccc(-c3ccc([14C](=O)N[C@H]4C[C@@H](O)[C@@H](O)NC(=O)[C@@H]5[C@@H](O)[C@@H](C)CN5C(=O)[C@H]([C@@H](C)O)NC(=O)[C@H]([C@H](O)[C@@H](O)c5ccc(O)cc5)NC(=O)[C@@H]5C[C@@H](O)CN5C(=O)[C@H]([C@@H](C)O)NC4=O)cc3)cc2)cc1 [14C-ANIDULAFUNGIN]
Tmax (Lung): 4.98 min | Drug uptake (Blood [1]): 6.85 ugequiv | Drug uptake (Blood [2]): 2.55 ugequiv | Drug uptake (Kidney): 20.66 ugequiv
